The record followed here is ChEMBL document CHEMBL1212825, “Synthesis and structure-activity relationships of N-(2-oxo-3-oxetanyl)amides as N-acylethanolamine-hydrolyzing acid amidase inhibitors” (J Med Chem, 2010).

The source made the active and inactive calls. The rule behind the calls is not given here. Some results are limits rather than exact numbers.

T1: N-acylethanolamine-hydrolyzing acid amidase (Rattus norvegicus) (UniProt Q5KTC7)
T1 sequence (whole entry): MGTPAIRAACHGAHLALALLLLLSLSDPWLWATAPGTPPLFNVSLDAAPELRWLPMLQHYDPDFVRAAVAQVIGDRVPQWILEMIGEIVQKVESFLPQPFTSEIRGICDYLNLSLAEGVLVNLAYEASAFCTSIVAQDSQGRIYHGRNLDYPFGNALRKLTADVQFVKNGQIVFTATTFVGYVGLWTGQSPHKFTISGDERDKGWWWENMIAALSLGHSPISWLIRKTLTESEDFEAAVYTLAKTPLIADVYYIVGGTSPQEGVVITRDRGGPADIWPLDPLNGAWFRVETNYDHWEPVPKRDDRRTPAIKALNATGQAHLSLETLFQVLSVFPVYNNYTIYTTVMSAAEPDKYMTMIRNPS

T2: N-acylethanolamine-hydrolyzing acid amidase (Rattus norvegicus, UniProt Q5KTC7)
T2 sequence (Q5KTC7 whole entry): T1 sequence (whole entry)

B1: N-acylethanolamine-hydrolyzing acid amidase (Rattus norvegicus), Q5KTC7 (protein)
chain: T1 sequence (whole entry)

Substrate in one data set: O=C(N[C@H]1COC1=O)c1ccc(-c2ccccc2)cc1
Test: not given
To be noted: Rattus norvegicus; HEK293; 200 nM.
A word on the Vmax: it is the rate approached at saturating substrate. On to B1, for which the Vmax was determined as 6.2 nmol/min.

The next data set relates to Mus musculus. Nature of the data set: Antiinflammatory activity in polyethylene sponges implanted mouse assessed as inhibition of carrageenan-induced reduction of palmitoylethanolamine level compound administered into sponges. Type of data set: functional, organism-based.
Settings: not given
The procedure, abridged: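 Mice received subcutaneous polyethylene sponges (1 cm3, 2 per mouse) under dorsal skin. Each sponge was instilled with carrageenan 1.0% in 90 μL sterile saline plus drug or vehicle (DMSO, 10 μL/sponge), with drugs given over a range of doses. PEA measured by LC/MS.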
`O=C(CCc1ccccc1)N[C@H]1COC1=O`: the Activity entry is “Dose-dependent effect”. For the molecule `O=C(N[C@H]1COC1=O)c1ccc(-c2ccccc2)cc1`, the Activity entry was “Dose-dependent effect”.

The target of the next data set is T1, N-acylethanolamine-hydrolyzing acid amidase (Rattus norvegicus). Nature of the data set: Inhibition of rat recombinant NAAA expressed in HEK293 cells assessed as recovered initial enzyme activity at 10 uM after 12 hrs of dialysis; values are per cent of control.
Settings: not given
What is called residual activity is the activity still measured, relative to the control. As to `O=C(CCc1ccccc1)N[C@H]1COC1=O`, the residual activity was found to be 44%.

Substrate in another data set: O=C(N[C@H]1COC1=O)c1ccc(-c2ccccc2)cc1
Test: not given
As to conditions: Rattus norvegicus; HEK293; 200 nM. The source holds these as a separate data set.
For orientation: Km means the concentration of substrate that gives half-maximal velocity. Regarding B1, the Km stood at 156 µM.

A further data set has as its system Mus musculus. Nature of the data set: Antiinflammatory activity in polyethylene sponges implanted mouse assessed as reduction of carrageenan-induced leukocyte infiltration compound administered into sponges. Type of data set: functional, organism-based.
Settings: not given
For `O=C(CCc1ccccc1)N[C@H]1COC1=O`, the outcome was Active.

`O=C(N[C@H]1COC1=O)c1ccc(-c2ccccc2)cc1`: the result was Active.

Another data set concerns the target T2, N-acylethanolamine-hydrolyzing acid amidase. Nature of the data set: Inhibition of rat recombinant NAAA expressed in HEK293 cells after 30 mins. Type of data set: cell-based.
Settings: not given
Put shortly:
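Rat NAAA (full-length coding sequence cloned from rat brain cDNA, Flag-tagged) stably expressed in HEK293 cells, selected with G418 0.3 mg/mL. Enzyme taken as 105,000 g supernatant after freeze-thaw of the 12,000 g pellet. Incubated at 37 °C for 30 min in 50 mM sodium hydrogen phosphate pH 5.0 with 0.1% Triton X-100, 3 mM DTT and 50 μM heptadecenoylethanolamide substrate. IC50 reported.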
For orientation: IC50 means the concentration that inhibits the measured activity by half. For `COc1ccc2cc(C(=O)N[C@H]3COC3=O)ccc2c1`, the IC50 was 400 nM. Regarding `O=C(N[C@H]1COC1=O)c1ccc2ccccc2c1`, the IC50 stood at 160 nM. In the case of `O=C(N[C@H]1COC1=O)c1cccc(-c2ccccc2)c1`, the IC50 is 4400 nM. Regarding `C[C@@H]1OC(=O)[C@@H]1NC(=O)CCc1ccccc1`, the IC50 came out at 3200 nM.

On to `O=C(Cc1ccccc1)N[C@H]1COC1=O`, for which the half-inhibitory concentration (IC50) was 1850 nM. Still for that read-out and setting: with `C[C@H]1OC(=O)[C@H]1NC(=O)CCc1ccccc1` the figure was greater than 100000 nM; with `O=C(CCc1ccccc1)N[C@@H]1COC1=O`, 6000 nM. With `O=C(N[C@H]1COC1=O)OCc1ccccc1`, the 50% inhibitory concentration (IC50) was determined as 2960 nM. In the case of `O=C(N[C@@H]1COC1=O)c1ccc2ccccc2c1`, the IC50 was 3200 nM.

For `O=C1OCC1CCCCc1ccccc1` (racemic), the IC50 was 11000 nM. On the same count and under the same terms, to `O=C(N[C@H]1COC1=O)c1cccc2ccccc12` belongs 50000 nM; to `CCOC(=O)c1ccc2cc(C(=O)N[C@H]3COC3=O)ccc2c1`, 300 nM; to `O=C(N[C@H]1COC1=O)c1ccc(C(=O)Oc2ccccc2)cc1`, 300 nM. Still for that read-out and setting: with `O=C(CCc1ccccc1)NC1CCC1` the figure was greater than 100000 nM. Take `O=C(CCc1ccccc1)N[C@H]1CCOC1=O`: the IC50 is greater than 100000 nM. On the same count and under the same terms, with `O=C(N[C@H]1COC1=O)c1ccc(OCc2ccccc2)cc1` the figure was 90 nM. Still for that read-out and setting: to `CCCCCCC(=O)N[C@H]1COC1=O` belongs 460 nM; to `O=C(N[C@H]1CCOC1=O)c1ccc2ccccc2c1`, greater than 100000 nM; to `O=C(CCc1ccccc1)N[C@@H](CO)C(=O)O`, greater than 100000 nM. Take `O=C(N[C@H]1COC1=O)c1ccccc1`: the half-maximal inhibitory concentration (IC50) is 1700 nM. In the case of `O=C(CCCCCCc1ccccc1)N[C@H]1COC1=O`, the IC50 was determined as 1500 nM. `CCc1ccc(C(=O)N[C@H]2COC2=O)cc1`: the IC50 was found to be 102 nM.

Substrate in the next data set: O=C(N[C@H]1COC1=O)c1ccc(-c2ccccc2)cc1
Test: not given
To be noted: Rattus norvegicus; HEK293; 100 nM.
Consider B1, for which the Vmax was 10.8 nmol/min.

Substrate in a further data set: O=C(N[C@H]1COC1=O)c1ccc(-c2ccccc2)cc1
Test: not given
To be noted: Rattus norvegicus; HEK293; 100 nM. The source holds these as a separate data set.
B1: the Michaelis constant (Km) was found to be 129 µM.
